Assay outcomes: PubChem BioAssay, several laboratories
Shown are actives, neighbours in structure and some others; about 2.1% of the full set was active somewhere.
STAT3 act-1 – IL-6 driven STAT3 reporter potentiators, primary screen, U3A cells, luciferase, luminescence, MLSCN library; IL-6 STAT3-luciferase reporter; 100% = signal with IL-6 EC80 alone; AID 871, 2007; 190,000 tested, 0.91% active; activation (% of control), % at 5.6 µM;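 active means activation above the screen-wide mean of compound activation plus 3 SD, cut at about 130% in these data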
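Detection: reporter luminescence signal / Assay system: STAT1-lacking human U3A cells, STAT3 luciferase reporter / Incubation: compound pre-incubation 1 h before IL-6, then 6 h stimulation at 37 °C / Control set: IL-6-only high control / Read-out: % activation relative to IL-6 control / Probe or stimulus: Interleukin-6, 33 ng/mL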
STAT3 blocker – IL-6 driven STAT3 reporter inhibitors, primary screen, U3A cells, luciferase, luminescence, MLSCN library. 190,000 tested, 0.89% active. inhibition, % at 5.5 µM. IL-6 STAT3-luciferase reporter; host cell line lacks STAT1. AID 862, 2007;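 active means inhibition above the mean inhibition across all screened compounds plus 3 SD, cut at about 44% in these data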
STAT1 inh – STAT1 signaling inhibitors, primary screen, cell-based, HTS, luciferase reporter; NIH 3T3 STAT1-luciferase reporter, IFN-gamma, luminescence; inhibition, % at 5.5 µM; 200,000 tested, 0.35% active;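 active means inhibition above a set limit, the mean inhibition across all tested compounds plus 3 SD, cut at about 34% in these data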
TNF death inh – inhibitors of TNF-alpha triggered necroptosis, primary screen, cell-based, Jurkat FADD-/-, single concentration. Jurkat FADD-/- TNF necroptosis rescue, ATP luminescence, 24 h; 0 = TNF only, 100 = no-TNF cells. activation (protection from cell death), % at 10 µM. 220,000 tested, 0.068% active. AID 463075, 2010;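 active means activation, meaning protection from cell death, of at least 50% relative to plate controls; inactive means activation below 50%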;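 further: necroptosis triggered by 40 ng/mL TNF-alpha added together with compound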
zVAD death inh – inhibitors of zVAD-triggered necroptosis, primary screen, L929 cells | L929 zVAD necroptosis rescue, ATP luminescence, 24 h; with zVAD 60 µM | viability rescue, % at 10 µM | 220,000 tested, 0.38% active;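 active means activation, scaled between plate controls, above about 75%, limit read from the data; inactive means activation under that limit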
STAT3 act-2 – STAT3 reporter potentiators, retest of hits, confirmation, U3A cells, luciferase, luminescence. 1,200 tested, 64% active. IL-6 potentiation; U3A cells lack STAT1; 100 means same as IL-6 alone. shares compounds with STAT3 act-1. AID 1267, 2008. potentiation (% of control), % at 5.7 µM;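 active means percent activation of the STAT3 luciferase reporter above a set limit taken from the earlier primary screen, cut at about 130% in these data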
NFkB act 2 – NF-kB reporter activators in human cells, counter-screen for STAT3 activator project | 1,200 tested, 11% active | shares compounds with STAT3 act-1 | NF-kappaB reporter activation | activation (% of control), % at 5.7 µM | AID 1309, 2008; in the data active means activation above about 120%;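 further: reporter induced by TNF-alpha stimulation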
STAT1 act – STAT1 reporter activators, IFN-gamma induced, counter-screen for STAT3 activator project, cell-based, NIH 3T3, luciferase luminescence; shares compounds with STAT3 act-1; NIH 3T3 STAT1-luciferase reporter; activation (% of control), % at 5.7 µM; 1,200 tested, 13% active; AID 1318, 2008;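 active means activation above the solvent-only control well mean plus 3 SD, set per screening run, cut at about 120% in these data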
Each line names hits and unclear results; the compound was inactive in the other large screens (follow-up assays come after a bar, where shown); ! = a repeat was not active.

Cc1ccc(Nc2nc(-c3sc(NC(=O)c4cccc(Cl)c4)nc3C)cs2)cc1	STAT3 act-1 156 | STAT3 act-2 inactive | NFkB act 2 inactive | STAT1 act inactive
Cc1cc(NC(=O)C2CCN(S(=O)(=O)c3cccs3)CC2)no1	none
COc1ccc2nc(C)cc(SCC(=O)O)c2c1	STAT3 act-1 140! | STAT3 act-2 inactive | NFkB act 2 inactive | STAT1 act inactive
CCN(CC)C(=O)CSC1=Nc2ccccc2C2=NC(Cc3c[nH]c4ccccc34)C(=O)N12 (centres undefined)	STAT3 act-1 137.2 | STAT3 act-2 135.4 | NFkB act 2 inactive | STAT1 act inactive
COC(=O)C1=C(C)NC2=C(C(=O)CCC2)C1c1coc2ccccc2c1=O (centres undefined)	STAT3 act-1 139.5 | STAT3 act-2 146.9 | NFkB act 2 inactive | STAT1 act inactive
Cc1ccc(-n2c(SCC(N)=O)nc3c([nH]c4ccccc43)c2=O)cc1	none
COc1ccc(NC(=O)c2ccccc2N(Cc2ccccc2)S(C)(=O)=O)cc1OC	none
COc1ccc(C2c3[nH]c4ccccc4c3CCN2C(=O)c2cn3ccccc3n2)c(F)c1 (centres undefined)	STAT3 act-1 161 | STAT3 act-2 159 | NFkB act 2 inactive | STAT1 act inactive
CSc1nc2ccc(NC(=O)C3=NN(c4ccccc4)C(=O)CC3)cc2s1	STAT3 act-1 138 | STAT3 act-2 161 | NFkB act 2 inactive | STAT1 act inactive
CCCC(=O)Nc1nc(C)c(-c2csc(Nc3ccc(Cl)cc3)n2)s1	STAT3 act-1 177 | STAT3 act-2 162 | NFkB act 2 inactive | STAT1 act inactive
Cc1oc(=O)c(NC(=O)c2ccccc2)cc1C(N)=O	none
CCN(CC)S(=O)(=O)c1ccc(/C=C/C(=O)Nc2c(C)n(C)n(-c3ccccc3)c2=O)cc1	none
Cc1c(N=C2NC(=O)/C(=C/c3cccc([N+](=O)[O-])c3)S2)c(=O)n(-c2ccccc2)n1C	none
CSc1nc2ccc(NC(=O)C3=NNC(=O)CC3)cc2s1	STAT3 act-1 141 | STAT3 act-2 151 | NFkB act 2 inactive | STAT1 act inactive
COC(=O)c1nn(Cc2ccccc2)c(=O)c2ccccc12	none
Cc1nc2c(-c3ccc(Cl)cc3)c(C)[nH]n2c(=O)c1Cc1ccccc1	none
CCc1nc2ccccc2c2nc3ccccc3n12	none
Cc1cccc(C2c3[nH]c4ccccc4c3CCN2C(=O)c2cn(C)c3ccccc3c2=O)n1 (centres undefined)	STAT3 act-1 136 | STAT3 act-2 inactive | NFkB act 2 inactive | STAT1 act inactive
COc1ccccc1-c1nnc(SCC(=O)O)n1C	STAT3 act-1 164 | STAT3 act-2 153 | NFkB act 2 inactive | STAT1 act inactive
CC(C)(C)n1nc2c(c1NC(=O)c1ccc(S(=O)(=O)N3CCCC3)cc1)CSC2	STAT3 act-1 152 | STAT3 act-2 145 | NFkB act 2 inactive | STAT1 act inactive
COc1ccccc1-c1nnc(Nc2nc3c(OC)cccc3s2)o1	STAT3 act-1 141.9 | STAT3 act-2 inactive | NFkB act 2 137.3 | STAT1 act 141.1
CCSc1nc2sc3c(c2c(=O)[nH]1)CCc1ccccc1-3	STAT3 act-1 143.8 | STAT3 act-2 152.3 | NFkB act 2 inactive | STAT1 act inactive
CC(=O)Nc1cccc(C(=O)NC(C)c2ccc(S(N)(=O)=O)cc2)c1 (centres undefined)	STAT3 act-1 148 | STAT3 act-2 inactive | NFkB act 2 inactive | STAT1 act inactive
Cc1[nH]n(-c2ccccc2)c(=O)c1N=Nc1ccccc1	STAT3 act-1 148 | STAT3 act-2 176 | NFkB act 2 130 | STAT1 act 174
O=C(O)CSc1c[nH]c2ccccc12	STAT3 act-1 151 | STAT3 act-2 inactive | NFkB act 2 inactive | STAT1 act inactive
CN(C)C(=O)CCN1CCOCC1	none
COc1ccc(CNc2nc3ccccc3n2C)c(OC)c1	none
CC(C)Sc1nc2c([nH]c3ccccc32)c(=O)n1C	STAT3 act-1 158 | STAT3 act-2 159 | NFkB act 2 inactive | STAT1 act inactive
COc1cccc(-c2cc(C(=O)Nc3ccc(OC)c(OC)c3)no2)c1	none
Cc1nn(-c2ccc(Cl)cc2)c(N)c1C(O)(CSc1nccn1C)C(F)(F)F (centres undefined)	STAT3 act-1 143.2 | STAT3 act-2 134.0 | NFkB act 2 inactive | STAT1 act inactive
CC(=O)CCS(=O)(=O)c1ccc(NC(C)=O)cc1	none
COc1cccc(-n2c(SCC(N)=O)nc3c([nH]c4ccccc43)c2=O)c1	STAT3 act-1 143 | STAT3 act-2 158 | NFkB act 2 inactive | STAT1 act inactive
COc1ccc(S(=O)(=O)N2CCN(Cc3ccccc3)CC2)cc1	STAT3 act-1 138 | STAT3 act-2 inactive | NFkB act 2 inactive | STAT1 act inactive
O=[N+]([O-])c1ccccc1OCc1nc(-c2cccs2)no1	none
Cn1c(SCC(=O)Nc2ccc(F)cc2)nc2c([nH]c3ccccc32)c1=O	none
FC(F)(F)c1nnc2c(Sc3ccccn3)nc3ccccc3n12	STAT3 act-1 141 | STAT3 act-2 146 | NFkB act 2 122 | STAT1 act 128
O=C(Nc1nc(-c2cccs2)cs1)c1cccc(S(=O)(=O)N2CCCCCC2)c1	STAT3 act-1 140 | STAT3 act-2 inactive | NFkB act 2 inactive | STAT1 act 125
CCN(CC)c1ccc(NC(=O)/C=C/c2cc(Br)ccc2OC)cc1	none
CCOc1ccc(NC(=O)C2CCN(S(=O)(=O)c3cccnc3)CC2)cc1	none
O=C(c1ccc(Cl)cc1)c1cnc(-c2ccc(Cl)cc2)s1	none
CCOC(=O)c1sc2nc(CC(=O)OC)nc(NCCN(CC)CC)c2c1C	none
COc1cc(OC)c(NC(=O)c2ccccc2F)cc1Cl	STAT3 act-1 137.6 | STAT3 act-2 inactive | NFkB act 2 inactive | STAT1 act inactive
O=C(OCC#CCSc1nc2ccccc2o1)c1cc2ccccc2o1	none (no result: zVAD death inh)
CCn1c(SCC#N)nc2c(c1=O)C1(CCCC1)Cc1ccccc1-2	none
O=C(NCCCn1ccnc1)c1cc([N+](=O)[O-])cc([N+](=O)[O-])c1	none (no result: zVAD death inh)
CCN=C1NN=C(c2cc(C)n(CCc3ccccc3)c2C)CS1	none
